Screening results as filed in PubChem.
This is a sample that favours compounds with a hit; in the whole collection about 2.8% have one here.
MC4R antag cAMP: human MC4R antagonism in cAMP assay; P32245; MC4R-expressing cells, MTII-stimulated cAMP, LANCE TR-FRET; inhibition, % at 6.5 µM; 360,000 compounds, 0.48% hits; AID 540295;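 active = inhibition above its plate's cutoff, the mean of tested wells on that plate plus 3 SD, cut at about 29% in these data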;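 note: 0% = Melanotan II alone and 100% = Melanotan II plus saturating MCL0020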
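Material: human MC4R-expressing U2OS cells. Probe or stimulus: Melanotan II challenge. Dosing: 6.5 µM single dose. Times: 30-min compound, 1-h challenge, 1-h detection, room temperature. Technique: TR-FRET with Eu-cAMP and labeled anti-cAMP, 671 nm. Replication: singlicate.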
EBI2 block: antagonists of human EBI2 receptor; inhibition, % at 5 µM; EBI2 beta-arrestin recruitment, luminescence, 7a,25-OHC stimulated; 360,000 compounds, 0.81% hits; in the data active = inhibition above about 38%;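 note: enzyme fragment complementation signal reports receptor beta-arrestin coupling in cells; 0% = agonist plus DMSO wells and 100% = wells without agonist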
m5-HT2A agonist: activates the mouse 5-HT2A serotonin receptor; P35363; CHO-K1 mHTR2A beta-arrestin complementation, luminescence; percent of 30 µM serotonin response; activation, % at 7.6 µM; 360,000 compounds, 0.66% hits; AID 624169;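 active = activation above a run cutoff, the mean activation of all tested compounds plus 3 SD, cut at about 14% in these data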;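 note: 0% = plate median of compound wells and 100% = 30 µM serotonin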
Target sequence (P35363 whole entry, looked up): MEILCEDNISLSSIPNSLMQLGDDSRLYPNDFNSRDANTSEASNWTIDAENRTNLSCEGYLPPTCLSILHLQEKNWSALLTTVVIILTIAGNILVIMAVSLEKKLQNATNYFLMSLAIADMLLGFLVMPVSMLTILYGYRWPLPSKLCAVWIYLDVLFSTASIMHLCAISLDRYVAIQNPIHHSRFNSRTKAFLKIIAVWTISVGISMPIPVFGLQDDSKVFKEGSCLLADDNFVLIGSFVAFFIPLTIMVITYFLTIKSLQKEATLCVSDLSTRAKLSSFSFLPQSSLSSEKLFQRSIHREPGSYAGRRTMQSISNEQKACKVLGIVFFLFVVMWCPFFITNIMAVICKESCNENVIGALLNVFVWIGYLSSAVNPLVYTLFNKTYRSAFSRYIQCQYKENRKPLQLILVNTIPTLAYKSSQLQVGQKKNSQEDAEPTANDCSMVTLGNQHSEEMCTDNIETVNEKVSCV
MC4R ag barr: human MC4R agonism via beta-arrestin. P32245. U2OS MC4R beta-arrestin complementation, luminescence; percent of melanotan II response, DMSO zero. activation, % at 8.9 µM. 360,000 compounds, 0.98% hits;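 active = activation above a per-plate cutoff, the mean activation of sample wells on that plate plus 3 SD, cut at about 8% in these data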
cAMP nonselect: U2OS forskolin cAMP inhibition counter-screen; inhibition, % at 6.5 µM; parental U2OS, LANCE TR-FRET; 1,600 compounds, 26% hits; shares compounds with MC4R antag cAMP;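 active = mean inhibition over triplicates above the low-control well mean plus 3 SD, set per campaign, cut at about 13% in these data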;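 note: signal is single emission at 671 nm which falls as cellular cAMP rises; 0% = forskolin-stimulated wells and 100% = buffer without forskolin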
MC4R cAMP antag: human MC4R cAMP antagonism confirmation | shares compounds with MC4R antag cAMP | MC4R-expressing cells, MTII-stimulated cAMP, TR-FRET | inhibition, % at 6.5 µM | 1,600 compounds, 27% hits | AID 602195; in the data active = inhibition above about 29%;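 note: 0% = agonist stimulated wells alone and 100% = agonist stimulated wells plus saturating reference antagonist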
Starred values were filed as active, the others as inactive; . = not tested or not shown; + = active, no number.

SMILES	MC4R antag cAMP	EBI2 block	m5-HT2A agonist	MC4R ag barr	cAMP nonselect	MC4R cAMP antag
COc1ccccc1C(c1c(N)n(C)c(=O)n(C)c1=O)C(C)[N+](=O)[O-] (stereo not given)	25.1	-13.7	-3.9	-0.1	.	.
O=C(CNC(=O)c1ccc(Cl)cc1Cl)OCc1nc2ccccc2s1	29.2*	-5.3	1.8	1.9	13.5*	17.5
CC(C)CN(C(=O)COC(=O)c1cnc(Cl)c(Cl)c1)c1c(N)n(Cc2ccccc2)c(=O)[nH]c1=O	46.6*	-2.5	-3.1	-3.4	11.9	50.8*
COc1ccc(N2CCN(c3nc(Cl)nc(Nc4ccc(F)cc4)n3)CC2)cc1	38.0*	8.0	-5.6	-2.8	14.1*	54.7*
O=c1sc(N2CCN(c3ccc(F)cc3)CC2)nc2ccsc12	+	6.0	2.5	5.7	-3.2	1.5
Clc1ncnc2c1oc1ccccc12	39.0*	-3.1	-0.1	-2.0	-1.4	6.2
CCC[C@H]1CN(c2ccc(Br)cc2)C(=O)[C@@H]1CC(=O)NC	4.3	-2.6	-2.8	0.2	.	.
COc1ccc(Cl)cc1NC(=S)Nc1ccccc1C	28.6*	-2.6	-2.0	0.1	-1.8	-2.5
CC1CCCCC12NC(=O)N(CC(=O)OCc1cccc(F)c1)C2=O (stereo not given)	2.5	-0.7	-5.5	0.3	.	.
Cc1ccc(CC2C(=O)N(c3ccccc3)C(=O)C2C)cc1 (stereo not given)	32.5*	-0.8	-1.2	0.3	-1.3	2.9
N=c1c(C(=O)NCCN2CCOCC2)cc2c(=O)n3ccccc3nc2n1CCc1ccccc1	-1.2	10.7	-8.2	0.5	.	.
CCn1cc(C(=O)O)c(=O)c2cnc(N3CCN(C(=S)Nc4ccccc4)CC3)nc21	31.2*	-11.5	-2.3	4.9	-0.6	-9.9
S=c1[nH]c(-c2ccccc2)cn1/N=C/c1cccc2ccccc12	28.8*	6.0	-3.6	-0.2	1.4	-5.6
CCN(C(=O)COC(=O)c1ccc(S(=O)(=O)N2CCCc3ccccc32)cc1)C1CCS(=O)(=O)C1 (stereo not given)	29.8*	8.1	-3.0	-1.5	3.1	-4.8
CCOC(=O)C1=CC[C@@H](c2ccccc2)N(S(=O)(=O)c2ccc(C)cc2)[C@@H]1C#N	.	13.6	-5.6	.	.	.
COCCCNC(=O)c1ccc2sc([C@@H]3O[C@H](CO)[C@H](O)[C@H](O)[C@H]3O)nc2c1	-1.3	-8.5	3.7	1.8	.	.
COC(=O)c1ccc2c(=O)[nH]c(COC(=O)c3c(-c4ccccc4Cl)noc3C)nc2c1	28.5*	-6.3	0.8	1.5	-1.1	5.1
Cc1ccc(-c2cc(NC=O)c3ncc(-c4cccc(C(=O)N(C)C)c4)n3c2)cc1	-12.7	20.1	-2.8	4.0	.	.
C=CCSc1nc2ccccc2c(=O)n1C1CCOC(C)(C)C1 (stereo not given)	34.4*	0.4	-5.0	5.6	-3.0	5.6
Cc1c(C)n(C)c2ccc(C(=O)N3CCN(c4ccccc4)CC3)cc12	-1.4	31.2	-6.7	-0.5	.	.
O=C(CN1C(=O)NC2(CCCC2)C1=O)Nc1ccc(S(=O)(=O)N2CCOCC2)cc1	34.1*	-9.0	-2.6	-2.4	1.0	-2.9
N#CCC(=O)N/N=C/c1cccc(Oc2ccccc2)c1	4.2	0.7	-1.2	0.3	.	.
CCOC(=O)c1c(C)[nH]c(C)c1C(=O)COC(=O)c1cc(OC)c(OC)cc1OC	31.7*	-11.4	-0.6	0.8	-3.7	1.6
CC(C)(C)c1ccc(CC(=O)N2CCC2(C)C(=O)NS(=O)(=O)c2ccc(Cl)cc2)cc1 (stereo not given)	10.2	-2.2	4.6	-1.4	.	.
CC1CCC(C(C)C)C(OC(=O)COC(=O)c2ccc(N)cc2)C1 (stereo not given)	7.6	-25.9	7.8	1.2	.	.
SMILES	MC4R antag cAMP	EBI2 block	m5-HT2A agonist	MC4R ag barr	cAMP nonselect	MC4R cAMP antag
CC1CCC(C(C)C)C(OC(=O)COC(=O)c2cccn2C)C1 (stereo not given)	10.3	3.6	-2.2	-1.3	.	.
C[C@@H]1CN([C@H](C)CO)C(=O)CCCn2nncc2CO[C@@H]1CN(C)C(=O)Nc1ccnc(N2CCOCC2)c1	2.7	-2.9	3.4	0.6	.	.
O=C1CCc2cc(S(=O)(=O)Nc3cccc(Cl)c3)ccc2N1	5.3	-7.8	-2.1	-0.3	.	.
CCOC(=O)[C@]12CCC=C1N(Cc1cccc3ccccc13)C(=O)[C@H](CC(=O)NCCC(C)C)C2	.	15.6	-4.9	.	.	.
CC(C)C(CO)NC(=O)CC(=O)NC(CO)C(C)C (stereo not given)	29.9*	-11.4	2.8	1.3	-1.0	-9.6
O=c1c2ccccc2sn1-c1nccs1	37.5*	13.0	8.1	-2.0	-0.1	0.1
CN(C(=O)COC(=O)c1nc(Cl)c(Cl)c(Cl)c1Cl)C1CCS(=O)(=O)C1 (stereo not given)	43.2*	2.9	0.0	-1.8	14.8*	37.7*
Cc1cccc(C(=O)NNC(=O)C2CCCCC2)c1O	-0.9	8.1	6.2	-1.5	.	.
O=C(CSc1nnc(COc2ccccc2)o1)N1CCN(c2ccccc2)CC1	26.0	19.5	-6.8	1.4	.	.
COC(=O)c1c(NC(=O)COC(=O)c2ccc(Cl)cc2[N+](=O)[O-])sc2c1CCCCC2	30.9*	16.6	-0.2	-1.1	6.5	21.8
CN(C)CCCN(C(=O)c1cc(-c2cccs2)nc2ccccc12)c1nc2c(F)cccc2s1	3.8	0.1	-17.7	-0.2	.	.
CC1(C)Cc2c(c(N3CCOCC3)nc3sc4c(NCC5CCCO5)nnnc4c23)CS1 (stereo not given)	30.9*	15.4	0.7	0.8	-0.4	-0.5
COc1cccc(-n2c(C)cc(/C=C3/C(=N)N4C(=NC3=O)SN=C4S(C)(=O)=O)c2C)c1	29.0*	3.6	0.0	0.0	-7.4	-25.7
CC1=C(C(=O)N(C(C)C)C(C)C)CC(CC(=O)NCc2ccco2)C(=O)N1CCC1=CCCCC1 (stereo not given)	.	-8.5	-3.5	.	.	.
CCN(CC)C(C)C(=O)NCC1(c2ccccc2)CCOCC1 (stereo not given)	7.2	-3.5	3.1	-1.8	.	.
Cc1ccc(C)c(-c2cc(C(=O)Nc3cccc(C(=O)O)c3)c3ccccc3n2)c1	34.8*	-0.5	0.7	-1.1	-0.8	-4.2
O=C(NCC(c1cccs1)N1CCOCC1)c1ccc(Cl)c([N+](=O)[O-])c1 (stereo not given)	41.3*	-3.8	3.0	-2.6	16.3*	46.9*
COc1cccc(NC(=O)CCN2C(=O)c3cccc([N+](=O)[O-])c3C2=O)c1	36.6*	-22.2	-7.4	-1.5	15.0*	34.0*
Cc1ccc(NC(=O)C2CCN(S(=O)(=O)c3ccc(N4CCCC4=O)cc3)CC2)cc1Cl	5.3	20.7	-6.4	-0.8	.	.
CC(=O)N1CCN(C(=O)COc2ccc(Br)cc2)CC1	-2.5	43.1	10.7	0.9	.	.
